From PubChem BioAssay
A selection: hits, their analogues and other compounds. The true share with any hit is near 3.7%.
KCNQ1 act: potentiators or activators of human KCNQ1 potassium channel; P51787; CHO-K1 KCNQ1, thallium flux FluxOR fluorescence; hits give high values; B-score at 10 µM; hit rate 0.35% among 310,000; AID 2648;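 active means fluorescence ratio B-score, a plate-corrected score, at least three library SD, with initial intensity B-score within 5 SD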
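Doses: Single concentration per compound, DMSO matched to controls | Test system: KCNQ1-transfected CHO-K1 cells | Timing: 90 min dye loading and 20 min compound exposure, both at room temperature | Measured by: Kinetic FluxOR thallium fluorescence, 10-s 1-Hz baseline, 110-s post-stimulus read | Medium: Assay buffer with matched DMSO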
Kir21 block: Kir2.1 (mouse) channel inhibition; P35561; HEK293-Kir2.1, FluxOR thallium flux fluorescence; hits give low values; B-score at 10 µM; hit rate 0.85% among 310,000; AID 1672;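 active means fluorescence ratio B-score at or below minus 3 SD of library scores, with starting-brightness B-score within 2 SD, cut at about -4.2 in these data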;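 further: channel flux triggered by added potassium and thallium sulfate stimulus; B-score of peak minus minimum fluorescence over baseline after thallium stimulus; more negative B-score means stronger Kir2.1 block with less thallium influx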
Target sequence (P35561 whole entry, looked up): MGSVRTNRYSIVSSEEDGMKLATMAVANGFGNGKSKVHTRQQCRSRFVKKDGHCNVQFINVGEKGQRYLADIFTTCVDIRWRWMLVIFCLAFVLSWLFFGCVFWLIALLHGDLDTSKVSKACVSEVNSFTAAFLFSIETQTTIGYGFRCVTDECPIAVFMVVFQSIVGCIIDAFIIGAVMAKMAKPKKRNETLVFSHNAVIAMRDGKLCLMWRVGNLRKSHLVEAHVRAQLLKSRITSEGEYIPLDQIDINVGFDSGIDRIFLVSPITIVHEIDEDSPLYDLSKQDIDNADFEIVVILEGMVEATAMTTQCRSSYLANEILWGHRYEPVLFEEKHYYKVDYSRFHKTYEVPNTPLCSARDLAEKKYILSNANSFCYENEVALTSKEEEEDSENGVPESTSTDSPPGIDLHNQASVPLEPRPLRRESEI
KCNQ1 inh: inhibitors of human KCNQ1 potassium channel. P51787. CHO-K1 KCNQ1, FluxOR thallium flux fluorescence; hits give high values. B-score at 10 µM. hit rate 1.3% among 310,000. AID 2642;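 active means compounds whose thallium flux B-score, printed positive for inhibition, exceeds three library SD while starting fluorescence stays within three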;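 further: channel opened by potassium depolarization with thallium stimulus after 20 min compound exposure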
KCNK3 block: human KCNK3 channel inhibition, primary screen; O14649; CHO-KCNK3 thallium flux, FluxOR fluorescence; hits give low values; B-score at 10 µM; hit rate 0.84% among 340,000; AID 602410;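 active means B-score under library mean minus 4 SD, starting fluorescence ratio at most library mean plus 5 SD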;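 further: more negative B-score means stronger inhibition of thallium flux through KCNK3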
hERG rescue: compounds protecting human hERG from proarrhythmic drug block; Q12809; CHO-hERG, FluxOR thallium flux, dofetilide IC70 present; activation (rescue from dofetilide block), less the hit threshold, % at 10 µM; hit rate 0.51% among 310,000; AID 1511;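 active means activation above the mean of controls blocked by dofetilide plus 5 SD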;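 further: thallium influx through hERG after potassium depolarization seen as dye fluorescence rise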
KCNK9 inh: blocks the human KCNK9 two-pore domain potassium channel; HEK293 KCNK9, FluxOR thallium flux fluorescence; hits give low values; B-score at 10 µM; hit rate 1.2% among 310,000;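 active means ratio B-score over 3 SD below the library mean, with starting fluorescence within 5 SD of its mean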;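 further: negative B-score means less thallium flux so channel inhibition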
An asterisk follows results filed as active; i = inactive; · = not tested or not shown.

SMILES	KCNQ1 act	Kir21 block	KCNQ1 inh	KCNK3 block	hERG rescue	KCNK9 inh
Nc1ccc(S(=O)(=O)Nc2nccs2)cc1N=Nc1ccccc1[N+](=O)[O-]	·	·	·	i	·	·
Cc1ccc2c(c1)-c1ncc(C(=O)c3cc(Br)ccc3O)cc1CO2	i	-0.04	8*	·	-14	-8.9*
COc1cc(/C=C2\C(=N)N3N=C(S(=O)(=O)CC(C)C)SC3=NC2=O)ccc1OC(=O)c1ccco1	i	-6*	i	·	-15	i
Cc1c(CCOC(=O)CC23CC4CC(CC(C4)C2)C3)sc[n+]1Cc1ccccc1	i	-1.8	7*	i	-17	i
CCOC(=O)C1CCN(c2cc3c(cc2NC(=O)c2ccc(OC)c(OC)c2)n(C)c(=O)n3C)CC1	i	2.3	i	i	-7	-6.8*
CCCc1nc2ccccc2c(C(=O)OCC(=O)N2CCc3ccccc32)c1CC	i	-1.3	i	i	-11	-6.6*
O=C(CC(SCc1ccco1)c1ccc(O)cc1)c1cccs1 (stereo unspecified)	i	-4.8*	i	i	-14	i
COc1ccc(F)c(CN(C)CC2CCCN(CCc3ccc(F)cc3)C2)c1 (stereo unspecified)	i	-9.8*	i	i	-6	i
CS(=O)(=O)N1CCN(c2ccccc2[N+](=O)[O-])CC1	i	1.6	i	i	-6	i
COc1ccccc1C(=O)COC(=O)CNS(=O)(=O)c1ccc(C)c(C)c1	i	0.1	i	i	-19	i
CC(=O)Nc1ccc(NC(=O)Cc2ccc(S(=O)(=O)N3CCCCC3)cc2)cc1	·	·	·	i	·	·
Cc1cccc(NC(=S)NCC(C)CSc2ccc(Cl)cc2)c1 (stereo unspecified)	i	-1.1	9*	i	-26	i
Cc1onc(C(=O)Nc2c(C)n(C)n(-c3ccccc3)c2=O)c1[N+](=O)[O-]	i	0.49	i	i	-13	i
COc1ccc2nccc(C(N)=O)c2c1	i	-0.13	i	i	-5	i
COc1ccc(S(=O)(=O)N2CCCCC2)cc1NC(=O)c1ccco1	i	-0.91	i	i	-7	i
CS(=O)(=O)c1ccc(C(=O)OCc2nnc(-c3ccccc3)o2)cc1[N+](=O)[O-]	21*	0	i	i	-17	i
Cn1cccc1C(=O)Nc1ccc(Cl)c(S(=O)(=O)N2CCCCC2)c1	·	·	·	i	·	·
O=C1CCCC(=O)C1=C1SCCCS1	i	0.56	i	i	-8	i
Cc1nc(-c2ccc(F)cc2)c(CC(=O)N(C)CC(=O)Nc2ccc(Br)cc2C)s1	i	0.97	i	i	-8	i
C#Cc1cccc(NC(=O)c2ccc(Cl)cc2Cl)c1	i	0.76	i	i	-8	i
CC(C)(C)S(=O)N1Cc2ccc(CO)cc2[C@@H]1CCO (stereo partly specified)	·	·	·	i	·	·
Cc1cccc(N2CCN(C(=O)c3ccc4ccccc4c3)CC2C)c1 (stereo unspecified)	·	·	·	i	·	·
O=C1CC(c2cccs2)Sc2nc3ccccc3n21 (stereo unspecified)	i	-0.18	i	i	-4	i
CC(=O)Nc1ccc(S(=O)(=O)NCCC(=O)OCC(=O)c2cccc(Br)c2)cc1	·	·	·	i	·	·
COc1cc2c(c(OC)c1O)C(=O)CO2	i	0.37	i	i	-4	i
SMILES	KCNQ1 act	Kir21 block	KCNQ1 inh	KCNK3 block	hERG rescue	KCNK9 inh
O=C(COC(=O)c1ccc(O)cc1O)N=c1sccn1Cc1ccccc1Cl	i	-1.9	i	i	-10	-6.9*
COc1ccccc1N1C(=O)C2C(C(=O)c3ccccc3)=NN(c3ccc(C)cc3)C2C1=O (stereo unspecified)	i	0.2	6*	i	-10	i
CCCCC(=O)Nc1nc(C)c(-c2csc(Nc3cc(Cl)ccc3OC)n2)s1	i	0.02	7*	i	-9	-7.5*
CCCOc1cccc(-c2cc(C(=O)N/N=C/c3cccnc3)c3ccccc3n2)c1	i	0.09	9*	i	-30	i
CC(=O)Nc1ccc(NC(=S)Nc2ccccc2)cc1	i	0.42	i	i	-9	i
CCC1=C(OC(=O)N(CC)CC)N2C(=O)OC(=NCc3ccccc3)[C@]2(C)[C@H]2C1=CC[C@H]1C(=O)N(CC(=O)OC)C(=O)[C@H]12	i	0.25	i	i	-8	i
CCN1/C(=C/C(C)=C/c2sc3ccccc3[n+]2CC)Sc2ccccc21	i	1.8	i	-15*	-26	i
COc1ccc(Cl)cc1NCCC(O)c1ccc(F)cc1 (stereo unspecified)	i	-4.8*	i	i	-9	i
Cc1ccc(C)c(NC(=S)NNC(=O)c2cc3c(s2)CCC(C)C3)c1 (stereo unspecified)	i	-1.6	i	i	9.3*	i
COc1ccc(-c2nnc(-c3ccccc3O)o2)cc1	i	0.26	i	i	5.1*	i
Cc1cccc(OCCNc2cc(N3CCN(C)CC3)ccc2[N+](=O)[O-])c1	i	-1.4	i	i	-19	i
N#C/C(=C(/O)COC(=O)c1ccc(C#N)cc1)c1nc2ccccc2s1	i	0	6*	i	-1	i
O=S(=O)(c1cc(Cl)ccc1Cl)N1CCCCC1	i	-0.24	i	i	-16	i
CCSc1nnc(-c2ccc(Cl)cc2)c2ccccc12	i	0.41	i	i	-15	i
CC(=O)NN1C(=O)/C(=C\c2ccc(Br)o2)SC1=S	i	-5*	i	i	-12	i
CCOC(=O)C1=C(Cc2ccc(Cl)cc2)C(=O)c2ccccc2C1=O	i	0.05	10*	i	-8	i
COc1ccc(CCNCC(O)COc2cccc(Br)c2)cc1 (stereo unspecified)	i	-8.7*	i	i	-10	i
COc1ccc(CN2C(=O)c3ccccc3C(/C=N\OCc3ccc(F)cc3)C2=O)cc1 (stereo unspecified)	i	0.26	10*	i	-13	i
COC(=O)C1=C(CS(=O)(=O)c2ccccc2)NC(=O)NC1c1ccccc1 (stereo unspecified)	i	-0.11	i	i	-9	i
C(C#CCN1CCOCC1)#CCN1CCOCC1	·	·	·	i	·	·
COc1ccc(NC(=S)NC(=O)c2csnn2)cc1	24*	-0.43	i	i	16*	i
